Laboratory results: ChEMBL document CHEMBL3525987, “Assessment of exposure of metabolites in preclinical species and humans at steady state from the single-dose radiolabeled absorption, distribution, metabolism, and excretion studies: a case study” (Drug Metab Dispos, 2012)

What was measured:
Homo sapiens [1] = assay: Drug level in human plasma treated with [14C]lixivaptan at 100 mg, po administered as single dose measured after 24 hrs by liquid scintillation counting; format: ADME, organism-based; set-up: dosed compound name [14C]lixivaptan; conditions: in vivo
How it was run: (§1)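 Healthy male volunteers fasted ≥10 h, given single oral 100 mg (200 µCi) [14C]drug as two 50-mg capsules with 250 ml water. Plasma (from ~50 ml blood) at 0.5, 2, 4, 8, 12, 24, 36 h, profiled per subject. Acetonitrile extraction, C18 radio-HPLC with 0.2% formic acid acetonitrile/water gradient, on-line radioactivity detection as % plasma radioactivity; ng-equiv/ml from % × total radioactivity.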

Homo sapiens [2] = assay: Drug level in human plasma treated with [14C]lixivaptan at 100 mg, po administered as single dose measured after 0.5 hrs by liquid scintillation counting; format: ADME, organism-based; set-up: dosed compound name [14C]lixivaptan; conditions: in vivo; how it was run: as §1
Homo sapiens [3] = assay: Drug level in human plasma treated with [14C]lixivaptan at 100 mg, po administered as single dose measured after 12 hrs by liquid scintillation counting; format: ADME, organism-based; set-up: dosed compound name [14C]lixivaptan; conditions: in vivo; how it was run: as §1
[4] = Retention time of the compound by HPLC analysis; format: physicochemical; set-up: dosed compound name [14C]lixivaptan
Homo sapiens [5] = assay: Drug level in human plasma treated with [14C]lixivaptan at 100 mg, po administered as single dose measured after 8 hrs by liquid scintillation counting; format: ADME, organism-based; set-up: dosed compound name [14C]lixivaptan; conditions: in vivo; how it was run: as §1
Homo sapiens [6] = assay: Drug level in human plasma treated with [14C]lixivaptan at 100 mg, po administered as single dose measured after 4 hrs by liquid scintillation counting; format: ADME, organism-based; set-up: dosed compound name [14C]lixivaptan; conditions: in vivo; how it was run: as §1
Homo sapiens [7] = assay: Drug level in human plasma treated with [14C]lixivaptan at 100 mg, po administered as single dose measured after 2 hrs by liquid scintillation counting; format: ADME, organism-based; set-up: dosed compound name [14C]lixivaptan; conditions: in vivo; how it was run: as §1
Homo sapiens [8] = assay: Drug level in human plasma treated with [14C]lixivaptan at 100 mg, po administered as single dose measured after 36 hrs by liquid scintillation counting; format: ADME, organism-based; set-up: dosed compound name [14C]lixivaptan; conditions: in vivo; how it was run: as §1
Homo sapiens [9] = assay: AUC (0 to 24 hrs) in human treated with [14C]lixivaptan at 100 mg, po administered as single dose; format: ADME, organism-based, Plasma; set-up: time < 24 hr, dose 100 mg, route oral, dosed compound name [14C]lixivaptan; conditions: in vivo
How it was run: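 Healthy young men fasted 10 h and took one oral dose of [14C]lixivaptan, 100 mg (200 µCi) as two capsules with water, eating 4 h later. Plasma from each subject at 0.5, 2, 4, 8, 12, 24 and 36 h was acetonitrile-extracted and profiled by C18 radio-HPLC (formic acid/acetonitrile gradient) with flow detection. Component concentrations were % of radioactivity × total plasma radioactivity, giving AUC0-24 in ng-equiv.h/ml.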

Canis familiaris [10] = assay: Drug level in beagle dog plasma treated with [14C]lixivaptan at 10 mg/kg, po administered as single dose measured after 24 hrs by liquid scintillation counting; format: ADME, organism-based, Canis lupus familiaris; set-up: dose 10 mg/kg, dosed compound name [14C]lixivaptan, route oral; conditions: in vivo
How it was run: (§2)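 Four male beagles fasted 18 h were gavaged once with [14C]lixivaptan at 10 mg/kg (2 ml/kg). The 5.0 mg/ml suspension was in deionized water with pluronic F68 (1.04 µCi/mg). Jugular K2EDTA plasma was taken at 2, 8 and 24 h and extracted twice with 2 volumes of acetonitrile. Profiling used C18 radio-HPLC (ammonium formate/acetonitrile gradient) with on-line flow scintillation detection. Each peak is reported as percent of plasma radioactivity.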

Canis familiaris [11] = assay: Toxicity in beagle dog treated with [14C]lixivaptan at 10 mg/kg, po administered as single dose via gavage; format: organism-based, Canis lupus familiaris; set-up: dose 10 mg/kg, dosed compound name [14C]lixivaptan, route oral; conditions: in vivo
Rattus norvegicus [12] = assay: Drug level in male Sprague-Dawley rat plasma treated with [14C]lixivaptan at 10 mg/kg, po administered as single dose via gavage measured after 1 hr by liquid scintillation counting; format: ADME, organism-based; set-up: dose 10 mg/kg, dosed compound name [14C]lixivaptan, route oral; conditions: in vivo
How it was run: (§3)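 Single oral gavage of [14C]drug (10 mg/kg, 10 ml/kg) as suspension in deionized water with pluronic F68, ~29.8 µCi/mg; SD rats fasted 18 h, fed 4 h post-dose. Blood by cardiac puncture under isoflurane, 3 rats/time/gender, into K2EDTA at 1, 8, 24 h; plasma extracted twice with 2 vol acetonitrile, radio-HPLC on C18 with flow radioactivity detection, expressed as % plasma radioactivity.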

Homo sapiens [13] = assay: Drug concentration at steady state in human treated with [14C]lixivaptan at 100 mg, po qd for 7 days by LC/MS/MS analysis; format: ADME, organism-based; set-up: dosed compound name Lixivaptan; conditions: in vivo, 168 h
How it was run: (§4)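 Phase 1 human study with lixivaptan 100 mg orally once daily and blood taken on the final day. Parent and two abundant metabolites were quantified in plasma with a validated LC-MS/MS assay.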

Homo sapiens [14] = assay: Cmax in human treated with [14C]lixivaptan at 100 mg, po qd for 7 days; format: ADME, organism-based; set-up: dose 100 mg, route oral, dosed compound name [14C]lixivaptan; conditions: in vivo, 168 h
Rattus norvegicus [15] = assay: Drug level in male Sprague-Dawley rat plasma treated with [14C]lixivaptan at 10 mg/kg, po administered as single dose via gavage measured after 8 hrs by liquid scintillation counting; format: ADME, organism-based; set-up: dose 10 mg/kg, dosed compound name [14C]lixivaptan, route oral; conditions: in vivo; how it was run: as §3
Canis familiaris [16] = assay: Drug level in beagle dog plasma treated with [14C]lixivaptan at 10 mg/kg, po administered as single dose measured after 8 hrs by liquid scintillation counting; format: ADME, organism-based, Canis lupus familiaris; set-up: dose 10 mg/kg, dosed compound name [14C]lixivaptan, route oral; conditions: in vivo; how it was run: as §2
Rattus norvegicus [17] = assay: Drug level in male Sprague-Dawley rat plasma treated with [14C]lixivaptan at 10 mg/kg, po administered as single dose via gavage measured after 24 hrs by liquid scintillation counting; format: ADME, organism-based; set-up: dose 10 mg/kg, dosed compound name [14C]lixivaptan, route oral; conditions: in vivo; how it was run: as §3
Rattus norvegicus [18] = assay: Toxicity in male Sprague-Dawley rat treated with [14C]lixivaptan at 10 mg/kg, po administered as single dose via gavage; format: organism-based; set-up: dose 10 mg/kg, dosed compound name [14C]lixivaptan, route oral; conditions: in vivo
Homo sapiens [19] = assay: AUC in human treated with [14C]lixivaptan at 100 mg, po qd for 7 days; format: ADME, organism-based, Plasma; set-up: dosed compound name [14C]lixivaptan; conditions: in vivo, 168 h
Rattus norvegicus [20] = assay: Toxicity in female Sprague-Dawley rat treated with [14C]lixivaptan at 10 mg/kg, po administered as single dose via gavage; format: organism-based; set-up: dose 10 mg/kg, dosed compound name [14C]lixivaptan, route oral; conditions: in vivo
Rattus norvegicus [21] = assay: Drug level in female Sprague-Dawley rat plasma treated with [14C]lixivaptan at 10 mg/kg, po administered as single dose via gavage measured after 24 hrs by liquid scintillation counting; format: ADME, organism-based; set-up: dose 10 mg/kg, dosed compound name [14C]lixivaptan, route oral; conditions: in vivo
How it was run: (§5)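 Sprague-Dawley rats (9/gender) were fasted 18 h and gavaged once with [14C]lixivaptan at 10 mg/kg (10 ml/kg), about 29.8 µCi/mg, suspended in deionized water with pluronic F68. Plasma came by cardiac puncture under isoflurane at 1, 8 and 24 h (3/gender/time) and was extracted twice with 2 volumes of acetonitrile. C18 radio-HPLC with a flow scintillation detector gave percent of plasma radioactivity per peak.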

Canis familiaris [22] = assay: AUC (0 to 24 hrs) in beagle dog treated with [14C]lixivaptan at 10 mg/kg, po administered as single dose; format: ADME, organism-based, Canis lupus familiaris, Plasma; set-up: time < 24 hr, dose 10 mg/kg, dosed compound name [14C]lixivaptan, route oral; conditions: in vivo
Rattus norvegicus [23] = assay: AUC (0 to 24 hrs) in female Sprague-Dawley rat treated with [14C]lixivaptan at 10 mg/kg, po administered as single dose via gavage; format: ADME, organism-based, Plasma; set-up: time < 24 hr, dose 10 mg/kg, dosed compound name [14C]lixivaptan, route oral; conditions: in vivo; how it was run: as §5
Rattus norvegicus [24] = assay: Drug level in female Sprague-Dawley rat plasma treated with [14C]lixivaptan at 10 mg/kg, po administered as single dose via gavage measured after 8 hrs by liquid scintillation counting; format: ADME, organism-based; set-up: dose 10 mg/kg, dosed compound name [14C]lixivaptan, route oral; conditions: in vivo; how it was run: as §3
Rattus norvegicus [25] = assay: AUC (0 to 24 hrs) in male Sprague-Dawley rat treated with [14C]lixivaptan at 10 mg/kg, po administered as single dose via gavage; format: ADME, organism-based, Plasma; set-up: time < 24 hr, dose 10 mg/kg, dosed compound name [14C]lixivaptan, route oral; conditions: in vivo; how it was run: as §5
Canis familiaris [26] = assay: Drug level in beagle dog plasma treated with [14C]lixivaptan at 10 mg/kg, po administered as single dose measured after 2 hrs by liquid scintillation counting; format: ADME, organism-based, Canis lupus familiaris; set-up: dose 10 mg/kg, dosed compound name [14C]lixivaptan, route oral; conditions: in vivo; how it was run: as §2
Homo sapiens [27] = assay: AUC at steady state in human treated with [14C]lixivaptan at 100 mg, po qd for 7 days by LC/MS/MS analysis; format: ADME, organism-based, Plasma; set-up: dosed compound name Lixivaptan; conditions: in vivo, 168 h; how it was run: as §4
Rattus norvegicus [28] = assay: Drug level in female Sprague-Dawley rat plasma treated with [14C]lixivaptan at 10 mg/kg, po administered as single dose via gavage measured after 1 hr by liquid scintillation counting; format: ADME, organism-based; set-up: dose 10 mg/kg, dosed compound name [14C]lixivaptan, route oral; conditions: in vivo; how it was run: as §5

Row | Compound | Compound recovery (Homo sapiens [1]) [%] | Compound recovery (Homo sapiens [2]) [%] | Compound recovery (Homo sapiens [3]) [%] | Retention_time [4] [min] | Compound recovery (Homo sapiens [5]) [%] | Compound recovery (Homo sapiens [6]) [%] | Compound recovery (Homo sapiens [7]) [%] | Compound recovery (Homo sapiens [8]) [%] | AUC (Homo sapiens [9]) [ng.Eq.hr/ml] | Compound recovery (Canis familiaris [10]) [%] | Activity (Canis familiaris [11]) | Compound recovery (Rattus norvegicus [12]) [%] | Css (Homo sapiens [13]) [ng/mL] | Cmax (Homo sapiens [14]) [ng/mL] | Compound recovery (Canis familiaris [16]) [%] | Activity (Rattus norvegicus [18]) | AUC (Homo sapiens [19]) [ng·h/mL] | Activity (Rattus norvegicus [20]) | Compound recovery (Rattus norvegicus [21]) [%] | Compound recovery (Rattus norvegicus [24]) [%] | further results
1 | Cc1ccc(F)cc1C(=O)Nc1ccc(C(=O)N2Cc3cccn3C(O)c3ccccc32)c(Cl)c1 (stereo not given) | 4.2 | 2.7 | 1.6 | 25.2 | 2.1 | 2.4 | 2.2 | 3.8 |  |  |  |  |  |  |  |  |  |  |  |  | 
2 | Cc1ccc(F)cc1C(=O)Nc1ccc(C(=O)N2C=C3CCC(=O)N3Cc3ccccc32)c(Cl)c1 | 2.1 | 0.6 | 2.1 | 20.2 | 2.4 | 2.5 | 1.5 |  | 268 |  |  |  |  |  |  |  |  |  |  |  | 
3 | Cc1ccc(F)cc1C(=O)Nc1ccc(C(=O)Nc2ccccc2C(=O)O)c(Cl)c1 | 38.8 | 1.5 | 30.1 | 24.5 | 28.4 | 19.6 | 12.6 | 35.2 | 5180 | 38.7 | Non-toxic | 58.5 | 658 | 278 | 29.7 | Non-toxic | 5180 | Non-toxic | 97.4 | 42.4 | Compound recovery (Rattus norvegicus [15]): 73.9%; Compound recovery (Rattus norvegicus [17]): 67.8%; AUC (Canis familiaris [22]): 22400 ng.Eq.hr/ml; AUC (Rattus norvegicus [23]): 11100 ng.Eq.hr/ml; AUC (Rattus norvegicus [25]): 32100 ng.Eq.hr/ml; Compound recovery (Canis familiaris [26]): 15.3%; AUCss (Homo sapiens [27]): 6610 ng·h/mL; Compound recovery (Rattus norvegicus [28]): 9%
4 | Cc1ccc(F)cc1C(=O)Nc1ccc(C(=O)N2CC3C=CC(=O)N3Cc3ccccc32)c(Cl)c1 (stereo not given) |  |  |  |  |  |  |  |  |  | 3.9 | Non-toxic | 5.4 |  |  | 11.1 | Non-toxic |  | Non-toxic | 2.6 | 25.2 | Compound recovery (Canis familiaris [26]): 19.4%; Compound recovery (Rattus norvegicus [28]): 36.2%
5 | Cc1ccc(F)cc1C(=O)Nc1ccc(C(=O)Nc2ccccc2Cn2cccc2C(=O)O)c(Cl)c1 | 11 | 4.1 | 11.2 | 23.3 | 12.2 | 16.8 | 16.5 | 7.6 | 2680 |  | Non-toxic |  | 454 | 290 |  | Non-toxic | 2680 | Non-toxic |  |  | AUCss (Homo sapiens [27]): 3040 ng·h/mL
